In one data set the target is T1, Histone deacetylase 11 (Homo sapiens, UniProt Q96DB2).
T1 sequence (Q96DB2 whole entry): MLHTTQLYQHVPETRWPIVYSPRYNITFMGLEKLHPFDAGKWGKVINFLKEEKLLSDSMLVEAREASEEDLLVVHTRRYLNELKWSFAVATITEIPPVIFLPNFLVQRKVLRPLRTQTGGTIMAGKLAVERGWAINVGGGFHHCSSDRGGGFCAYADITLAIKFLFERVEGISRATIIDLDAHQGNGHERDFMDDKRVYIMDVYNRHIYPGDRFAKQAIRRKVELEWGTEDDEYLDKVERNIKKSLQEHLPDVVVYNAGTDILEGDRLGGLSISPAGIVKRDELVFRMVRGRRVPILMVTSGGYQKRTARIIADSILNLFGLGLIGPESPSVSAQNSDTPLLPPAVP
The experiment in a line: Inhibition of full length N-terminal GST-tagged recombinant human HDAC11 expressed in baculovirus using Arg-His-Lys-Lys (Ac) as substrate after 1 hr by fluorescence plate reader analysis.

Another data set is filed under the species Homo sapiens. The experiment in a line: Selectivity ratio of IC50 for full length C-terminal His6x-tagged recombinant human HDAC8 to IC50 for N-terminal GST-tagged recombinant HDAC6 (unknown origin).
Data set [1] addresses T2, Protein deacetylase HDAC6 (Homo sapiens) (UniProt Q9UBN7).
T2 sequence (whole entry): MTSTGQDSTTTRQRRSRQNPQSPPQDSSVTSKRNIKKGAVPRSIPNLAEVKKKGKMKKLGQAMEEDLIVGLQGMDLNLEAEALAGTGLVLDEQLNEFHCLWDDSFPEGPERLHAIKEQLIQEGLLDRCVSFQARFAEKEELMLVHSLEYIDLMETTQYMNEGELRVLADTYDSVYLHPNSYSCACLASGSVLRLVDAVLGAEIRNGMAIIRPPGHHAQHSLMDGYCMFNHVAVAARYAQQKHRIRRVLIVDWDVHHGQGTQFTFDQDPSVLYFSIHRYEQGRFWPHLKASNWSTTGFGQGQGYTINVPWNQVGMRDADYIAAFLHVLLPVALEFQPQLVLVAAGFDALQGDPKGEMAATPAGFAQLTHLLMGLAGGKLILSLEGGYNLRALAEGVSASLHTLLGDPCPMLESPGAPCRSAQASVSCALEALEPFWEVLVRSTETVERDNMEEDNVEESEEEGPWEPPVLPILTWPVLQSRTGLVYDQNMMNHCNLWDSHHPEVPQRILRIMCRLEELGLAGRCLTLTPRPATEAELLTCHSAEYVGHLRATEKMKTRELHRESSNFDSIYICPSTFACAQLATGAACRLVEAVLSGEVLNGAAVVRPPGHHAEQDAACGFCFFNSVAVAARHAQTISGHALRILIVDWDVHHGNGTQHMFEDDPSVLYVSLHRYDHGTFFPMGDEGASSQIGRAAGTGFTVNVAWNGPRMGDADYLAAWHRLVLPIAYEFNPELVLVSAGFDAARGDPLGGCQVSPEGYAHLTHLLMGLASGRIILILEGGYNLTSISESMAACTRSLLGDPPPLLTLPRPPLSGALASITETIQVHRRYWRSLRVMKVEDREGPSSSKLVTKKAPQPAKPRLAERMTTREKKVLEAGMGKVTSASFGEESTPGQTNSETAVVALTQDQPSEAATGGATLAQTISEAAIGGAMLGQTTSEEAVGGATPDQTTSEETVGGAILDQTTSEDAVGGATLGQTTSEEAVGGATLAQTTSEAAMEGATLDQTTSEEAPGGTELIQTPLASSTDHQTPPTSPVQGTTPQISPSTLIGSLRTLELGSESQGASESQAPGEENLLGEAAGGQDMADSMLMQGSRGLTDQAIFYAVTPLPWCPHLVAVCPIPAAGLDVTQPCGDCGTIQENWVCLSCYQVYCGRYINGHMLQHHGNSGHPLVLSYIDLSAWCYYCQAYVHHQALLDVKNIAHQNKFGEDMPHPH
The experiment in a line: Inhibition of HDAC6 in human HeLa cells assessed as inhibition of acetyl histone hydrolysis at 10 uM after 24 hrs by immunofluorescence assay relative to control. The format is cell-based. The gist of the method: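 HeLa cells (8000/well, MEM with 10% FBS) given compound 24 h (histone) or 6 h (tubulin). Fixed in 4% paraformaldehyde, permeabilized with 0.5% Triton X-100, stained with anti-acetyl-lysine or anti-acetyl-tubulin and Alexa 488 secondary plus Hoechst. Imaged at nine sites per well, 20×; percent inhibition relative to 0.2% DMSO controls.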

A short description of data set [2]: Permeability in human Caco2 cells at pH 7.4. The format is ADME, cell-based. Conditions: Caco-2, pH 7.4, read-out: permeability. On the technique in general: Caco-2 cells form a polarised layer with tight junctions and transporters.
A short description of data set [3]: Efflux ratio of permeability in human Caco2 cells at pH 7.4. The class given is ADME, cell-based. Particulars: Caco-2, pH 7.4.
Data set [4] can be described thus: Aqueous thermodynamic solubility of the compound in potassium phosphate monobasic buffer at pH 7.5 after 24 hrs by LC-MS analysis. The format is physicochemical. Conditions: read-out: Therm_solubility.
Data set [5] addresses 72 kDa type IV collagenase (Homo sapiens) (UniProt P08253). The experiment in a line: Inhibition of MMP2 (unknown origin).
Data set [6] addresses Matrix metalloproteinase-9 (Homo sapiens) (UniProt P14780). The experiment in a line: Inhibition of MMP9 (unknown origin).
For data set [7], the target named is T3, Matrix metalloproteinase-17 (Homo sapiens) (UniProt Q9ULZ9).
T3 sequence (whole entry): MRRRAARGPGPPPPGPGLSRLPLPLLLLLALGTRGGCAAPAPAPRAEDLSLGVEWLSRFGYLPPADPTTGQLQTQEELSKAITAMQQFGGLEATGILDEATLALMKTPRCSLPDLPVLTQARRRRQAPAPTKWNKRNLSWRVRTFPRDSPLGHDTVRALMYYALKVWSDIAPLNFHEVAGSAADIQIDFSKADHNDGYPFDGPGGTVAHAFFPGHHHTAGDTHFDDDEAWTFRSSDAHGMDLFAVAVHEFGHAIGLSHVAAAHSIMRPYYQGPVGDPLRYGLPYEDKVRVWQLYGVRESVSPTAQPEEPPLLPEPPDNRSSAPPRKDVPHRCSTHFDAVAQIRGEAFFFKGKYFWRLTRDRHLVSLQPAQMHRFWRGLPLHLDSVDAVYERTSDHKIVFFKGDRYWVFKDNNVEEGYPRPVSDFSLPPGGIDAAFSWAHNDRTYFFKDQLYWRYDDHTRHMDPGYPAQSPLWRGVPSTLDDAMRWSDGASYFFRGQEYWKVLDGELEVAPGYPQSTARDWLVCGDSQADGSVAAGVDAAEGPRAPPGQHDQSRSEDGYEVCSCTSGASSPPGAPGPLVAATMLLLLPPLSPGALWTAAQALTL
The experiment in a line: Inhibition of MMP4 (unknown origin).

The structures appear in SMILES notation. In brackets after ≈: the same amount, converted by molar mass. Some results are limits rather than exact numbers.

Chain of 72 kDa type IV collagenase (Homo sapiens) (P08253 110-660 limits assumed): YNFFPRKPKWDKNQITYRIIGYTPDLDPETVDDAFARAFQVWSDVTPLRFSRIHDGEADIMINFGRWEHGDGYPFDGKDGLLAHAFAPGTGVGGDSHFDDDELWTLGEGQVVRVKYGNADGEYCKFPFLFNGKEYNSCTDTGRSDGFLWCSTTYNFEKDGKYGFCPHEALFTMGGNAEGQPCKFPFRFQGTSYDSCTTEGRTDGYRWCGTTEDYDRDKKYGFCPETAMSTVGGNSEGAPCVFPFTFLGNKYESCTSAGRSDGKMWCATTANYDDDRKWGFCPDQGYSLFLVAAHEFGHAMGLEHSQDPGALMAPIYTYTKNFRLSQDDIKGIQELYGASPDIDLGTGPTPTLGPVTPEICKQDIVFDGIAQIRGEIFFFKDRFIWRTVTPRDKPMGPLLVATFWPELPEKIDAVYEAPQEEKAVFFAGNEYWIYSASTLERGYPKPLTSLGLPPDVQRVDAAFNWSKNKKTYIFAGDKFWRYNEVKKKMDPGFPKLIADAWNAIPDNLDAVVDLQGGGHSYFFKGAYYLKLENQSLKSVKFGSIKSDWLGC
Chain of Matrix metalloproteinase-9 (Homo sapiens) (P14780 whole entry): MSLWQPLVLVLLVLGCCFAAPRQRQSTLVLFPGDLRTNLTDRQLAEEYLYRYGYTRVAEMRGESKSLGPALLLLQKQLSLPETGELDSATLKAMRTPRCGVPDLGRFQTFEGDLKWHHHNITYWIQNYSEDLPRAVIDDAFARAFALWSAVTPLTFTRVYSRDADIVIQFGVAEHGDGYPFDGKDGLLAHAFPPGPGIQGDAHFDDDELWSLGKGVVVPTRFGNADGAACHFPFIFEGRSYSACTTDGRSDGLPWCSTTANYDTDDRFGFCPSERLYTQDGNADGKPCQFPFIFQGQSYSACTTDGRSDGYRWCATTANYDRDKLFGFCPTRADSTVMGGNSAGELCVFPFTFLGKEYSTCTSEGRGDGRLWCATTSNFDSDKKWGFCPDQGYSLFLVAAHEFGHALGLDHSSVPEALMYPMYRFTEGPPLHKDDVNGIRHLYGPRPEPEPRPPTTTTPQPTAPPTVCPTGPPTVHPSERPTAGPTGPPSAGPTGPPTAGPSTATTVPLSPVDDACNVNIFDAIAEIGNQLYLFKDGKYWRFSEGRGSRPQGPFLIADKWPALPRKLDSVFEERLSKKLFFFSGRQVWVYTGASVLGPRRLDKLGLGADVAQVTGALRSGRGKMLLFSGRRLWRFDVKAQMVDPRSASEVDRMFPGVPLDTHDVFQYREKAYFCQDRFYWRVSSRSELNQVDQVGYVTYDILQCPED

The term IC50 denotes the concentration at which inhibition is half-maximal. Turning to `Cn1cccc1C(=O)N1Cc2ccc(C(=O)NO)cc2C1`, the IC50 on Histone deacetylase 11 was greater than 50 µM. Moreover, in the data set filed under Homo sapiens, the Ratio IC50 is 40.

For `CC(C)(C)C(=O)N1Cc2ccc(C(=O)NO)cc2C1`, the IC50 on Histone deacetylase 11 is greater than 50 µM. The Ratio IC50 in the data set listed under Homo sapiens was found to be 40.

As for `Cn1cccc1C(=O)N1CCCc2cc(C(=O)NO)ccc2C1`, the IC50 at Histone deacetylase 11 is greater than 50 µM. In addition, the Ratio IC50 in the data set listed under Homo sapiens is 40.

By inhibition is commonly meant how much of the control response was suppressed. On to `Cn1cccc1C(=O)NCc1ccc(C(=O)NO)cc1`, for which the inhibition in data set [1] was determined as 26%. Besides, the Ratio IC50 in the data set filed under Homo sapiens was found to be 40.

With `CC(C)(C)C(=O)N1CCc2cc(C(=O)NO)ccc2C1`, the IC50 at Histone deacetylase 11 is greater than 50 µM. For the same molecule, the Ratio IC50 in the data set filed under Homo sapiens amounted to 40.

For orientation: efflux ratio means a quotient of directional permeabilities that is used to spot active efflux. Regarding `Cn1cccc1C(=O)N1CCc2cc(C(=O)NO)ccc2C1`, the IC50 on Histone deacetylase 11 was greater than 50 µM. For the same molecule, the Papp in data set [2] came out at 22 ×10⁻⁶ cm/s. The efflux ratio in data set [3] was 1.5. Besides, the solubility thermodynamic at 24 h in data set [4] is 2000 µM (≈ 599 µg/mL). Also, the INH in data set [5], in data set [6] and in [7] was greater than 100 µM throughout.

(Values after ChEMBL document CHEMBL2429834, “Potent histone deacetylase inhibitors derived from 4-(aminomethyl)-N-hydroxybenzamide with high selectivity for the HDAC6 isoform” (J Med Chem, 2013).)
